Test results: ChEMBL document CHEMBL4689842, “EUbOPEN Chemogenomics Library wave 1” (2021)

Tested on: HEK-293T
Assay: Multiplex assay against HEK293T;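 as to Population Tubulin-Different-Phenotype (%): share of the cells with healthy nuclei that show this phenotype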
Assay type: toxicity, cell-based
Conditions: human
Method in brief: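 Tubulin, mitochondrial-mass and membrane-permeability phenotypes are per cents of healthy-nucleus cells. Cells were gated by CellPathfinder machine learning into Hoechst high-intensity objects or normal cells, normal cells into healthy, pyknosed or fragmented nuclei, and pyknosed cells into mitotic or apoptotic. Before that, live cells stained at seeding with Hoechst33342, BioTracker Green Microtubule Cytoskeleton Dye, MitoTracker Red and Annexin V Alexa Fluor 680 were imaged on a CQ1 microscope at 37°C and 5% CO2 after compound addition.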

[1] = 12 h, 1 µM, compound concentration 1 uM, replicate 1
[2] = 12 h, 1 µM, compound concentration 1 uM, replicate 2
[3] = 12 h, 10 µM, compound concentration 10 uM, replicate 1
[4] = 12 h, 10 µM, compound concentration 10 uM, replicate 2
[5] = 24 h, 1 µM, compound concentration 1 uM, replicate 1
[6] = 24 h, 1 µM, compound concentration 1 uM, replicate 2
[7] = 24 h, 10 µM, compound concentration 10 uM, replicate 1
[8] = 24 h, 10 µM, compound concentration 10 uM, replicate 2
[9] = 48 h, 1 µM, compound concentration 1 uM, replicate 1
[10] = 48 h, 1 µM, compound concentration 1 uM, replicate 2
[11] = 48 h, 10 µM, compound concentration 10 uM, replicate 1
[12] = 48 h, 10 µM, compound concentration 10 uM, replicate 2

Structure (SMILES): COc1ccc(NS(=O)(=O)c2sc3ccc(Cl)cc3c2C)cc1N1CCNCC1.Cl
- Population Apoptotic (%) [1]: 40%
- Population Fragmented Nuclei (%) [1]: 17%
- Population Healthy Nuclei (%) [1]: 36%
- Population Hoechst High Intensity Objects (%) [1]: 35%
- Population Membrane Permeable-Phenotype (%) [1]: 5%
- Population Mitochondria Different-Phenotype (%) [1]: 66%
- Population Mitotic Cells (%) [1]: 59%
- Population Normal (%) [1]: 64%
- Population Pyknosed Nuclei (%) [1]: 45%
- Population Tubulin-Different-Phenotype (%) [1]: 32%
- Total Cell Count [1]: 385
- Population Apoptotic (%) [2]: 15%
- Population Fragmented Nuclei (%) [2]: 5%
- Population Healthy Nuclei (%) [2]: 41%
- Population Hoechst High Intensity Objects (%) [2]: 3%
- Population Membrane Permeable-Phenotype (%) [2]: 15%
- Population Mitochondria Different-Phenotype (%) [2]: 25%
- Population Mitotic Cells (%) [2]: 84%
- Population Normal (%) [2]: 96%
- Population Pyknosed Nuclei (%) [2]: 53%
- Population Tubulin-Different-Phenotype (%) [2]: 39%
- Total Cell Count [2]: 233
- Population Apoptotic (%) [3]: 71%
- Population Fragmented Nuclei (%) [3]: 7%
- Population Healthy Nuclei (%) [3]: 33%
- Population Hoechst High Intensity Objects (%) [3]: 12%
- Population Membrane Permeable-Phenotype (%) [3]: 4%
- Population Mitochondria Different-Phenotype (%) [3]: 99%
- Population Mitotic Cells (%) [3]: 28%
- Population Normal (%) [3]: 87%
- Population Pyknosed Nuclei (%) [3]: 59%
- Total Cell Count [3]: 350
- Population Apoptotic (%) [4]: 57%
- Population Fragmented Nuclei (%) [4]: 3%
- Population Healthy Nuclei (%) [4]: 16%
- Population Hoechst High Intensity Objects (%) [4]: 4%
- Population Membrane Permeable-Phenotype (%) [4]: 6%
- Population Mitochondria Different-Phenotype (%) [4]: 86%
- Population Mitotic Cells (%) [4]: 42%
- Population Normal (%) [4]: 95%
- Population Pyknosed Nuclei (%) [4]: 79%
- Population Tubulin-Different-Phenotype (%) [4]: 96%
- Total Cell Count [4]: 186
- Population Apoptotic (%) [5]: 46%
- Population Fragmented Nuclei (%) [5]: 21%
- Population Healthy Nuclei (%) [5]: 40%
- Population Hoechst High Intensity Objects (%) [5]: 39%
- Population Membrane Permeable-Phenotype (%) [5]: 2%
- Population Mitochondria Different-Phenotype (%) [5]: 61%
- Population Mitotic Cells (%) [5]: 53%
- Population Normal (%) [5]: 60%
- Population Pyknosed Nuclei (%) [5]: 38%
- Population Tubulin-Different-Phenotype (%) [5]: 43%
- Total Cell Count [5]: 399
- Population Apoptotic (%) [6]: 22%
- Population Fragmented Nuclei (%) [6]: 4%
- Population Healthy Nuclei (%) [6]: 58%
- Population Hoechst High Intensity Objects (%) [6]: 2%
- Population Membrane Permeable-Phenotype (%) [6]: 4%
- Population Mitochondria Different-Phenotype (%) [6]: 36%
- Population Mitotic Cells (%) [6]: 77%
- Population Normal (%) [6]: 97%
- Population Pyknosed Nuclei (%) [6]: 36%
- Population Tubulin-Different-Phenotype (%) [6]: 54%
- Total Cell Count [6]: 278
- Population Apoptotic (%) [7]: 74%
- Population Fragmented Nuclei (%) [7]: 10%
- Population Healthy Nuclei (%) [7]: 34%
- Population Hoechst High Intensity Objects (%) [7]: 21%
- Population Membrane Permeable-Phenotype (%) [7]: 4%
- Population Mitochondria Different-Phenotype (%) [7]: 98%
- Population Mitotic Cells (%) [7]: 25%
- Population Normal (%) [7]: 78%
- Population Pyknosed Nuclei (%) [7]: 54%
- Population Tubulin-Different-Phenotype (%) [7]: 97%
- Total Cell Count [7]: 356
- Population Apoptotic (%) [8]: 90%
- Population Fragmented Nuclei (%) [8]: 4%
- Population Healthy Nuclei (%) [8]: 25%
- Population Hoechst High Intensity Objects (%) [8]: 8%
- Population Membrane Permeable-Phenotype (%) [8]: 2%
- Population Mitochondria Different-Phenotype (%) [8]: 97%
- Population Mitotic Cells (%) [8]: 9%
- Population Normal (%) [8]: 91%
- Population Pyknosed Nuclei (%) [8]: 70%
- Total Cell Count [8]: 187
- Population Apoptotic (%) [9]: 47%
- Population Fragmented Nuclei (%) [9]: 23%
- Population Healthy Nuclei (%) [9]: 51%
- Population Hoechst High Intensity Objects (%) [9]: 29%
- Population Membrane Permeable-Phenotype (%) [9]: 1%
- Population Mitochondria Different-Phenotype (%) [9]: 37%
- Population Mitotic Cells (%) [9]: 52%
- Population Normal (%) [9]: 70%
- Population Pyknosed Nuclei (%) [9]: 25%
- Population Tubulin-Different-Phenotype (%) [9]: 32%
- Total Cell Count [9]: 493
- Population Apoptotic (%) [10]: 15%
- Population Fragmented Nuclei (%) [10]: 4%
- Population Healthy Nuclei (%) [10]: 81%
- Population Hoechst High Intensity Objects (%) [10]: 4%
- Population Membrane Permeable-Phenotype (%) [10]: 3%
- Population Mitochondria Different-Phenotype (%) [10]: 9%
- Population Mitotic Cells (%) [10]: 84%
- Population Normal (%) [10]: 95%
- Population Pyknosed Nuclei (%) [10]: 14%
- Population Tubulin-Different-Phenotype (%) [10]: 41%
- Total Cell Count [10]: 485
- Population Fragmented Nuclei (%) [11]: 13%
- Population Healthy Nuclei (%) [11]: 39%
- Population Hoechst High Intensity Objects (%) [11]: 26%
- Population Membrane Permeable-Phenotype (%) [11]: 0%
- Population Mitochondria Different-Phenotype (%) [11]: 100%
- Population Normal (%) [11]: 73%
- Population Pyknosed Nuclei (%) [11]: 47%
- Population Tubulin-Different-Phenotype (%) [11]: 95%
- Total Cell Count [11]: 367
- Population Apoptotic (%) [12]: 77%
- Population Fragmented Nuclei (%) [12]: 4%
- Population Healthy Nuclei (%) [12]: 28%
- Population Hoechst High Intensity Objects (%) [12]: 15%
- Population Membrane Permeable-Phenotype (%) [12]: 6%
- Population Mitochondria Different-Phenotype (%) [12]: 95%
- Population Mitotic Cells (%) [12]: 22%
- Population Normal (%) [12]: 84%
- Population Pyknosed Nuclei (%) [12]: 67%
- Population Tubulin-Different-Phenotype (%) [12]: 91%
- Total Cell Count [12]: 188
